# Bioassay records deposited in PubChem by several laboratories.
# The list is not random: actives were taken first. Their share in the collection is about 2.8%.
# TNAP inh noacc = inhibitors of human TNAP without phosphate acceptor; P05186; purified TNAP, CDP-star luminescence, 30 min; inhibition, % at 20 µM; 200,000 tested, 0.26% active;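 active means tissue-nonspecific alkaline phosphatase inhibition above about 50% at 20 µM in the single-dose screen, limit read from the data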;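 further: 0% = DMSO negative control and 100% = EDTA positive control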
# Target sequence (P05186 whole entry, looked up): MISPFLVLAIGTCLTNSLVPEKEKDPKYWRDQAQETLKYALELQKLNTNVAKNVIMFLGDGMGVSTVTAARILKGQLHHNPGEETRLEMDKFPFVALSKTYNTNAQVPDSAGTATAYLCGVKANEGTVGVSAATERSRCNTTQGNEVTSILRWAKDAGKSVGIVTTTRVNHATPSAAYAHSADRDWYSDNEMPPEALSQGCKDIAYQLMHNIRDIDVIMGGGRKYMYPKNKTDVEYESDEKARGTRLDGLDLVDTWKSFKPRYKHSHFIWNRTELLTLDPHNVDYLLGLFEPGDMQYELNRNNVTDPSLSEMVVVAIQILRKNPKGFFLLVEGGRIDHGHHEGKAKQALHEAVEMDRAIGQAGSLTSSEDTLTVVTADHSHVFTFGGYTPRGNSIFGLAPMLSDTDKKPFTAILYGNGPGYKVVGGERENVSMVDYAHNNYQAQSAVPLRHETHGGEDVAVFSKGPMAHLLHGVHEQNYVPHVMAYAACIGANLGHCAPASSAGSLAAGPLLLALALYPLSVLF
# BB579 growth dn = reduces growth of yeast BB579 in restrictive medium. S. cerevisiae BB579 growth, OD615, 48 h. 140,000 tested, 0.51% active. AID 804. inhibition, % at 10 µM;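 active means inhibition above a set limit, 3 SD over the mean compound inhibition, cut at about 44% in these data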
#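 Test system: DeaD yeast strain BB579 / Buffer or medium: restrictive glucose-based CSMM-D medium / Doses: single 10 µM dose / Schedule: 4 h cell preincubation, 48 h compound exposure, 30 °C humidified / Technique: culture absorbance at 615 nm / Controls: amphotericin B positive control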
# RAM network inh = blocks the yeast RAM network; S. cerevisiae dse1pr::URA3 reporter, 5-FOA growth OD615, 2 d; analog-sensitive cbk1-as2 kinase mutant strain; inhibition, % at 50 µM; 190,000 tested, 1.8% active;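 active means inhibition above a set limit, 3 SD over mean compound inhibition, cut at about 8.4% in these data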;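 further: 0% = DMSO-only wells with no growth and 100% = 10 µM 1-NA-PP1 full growth; inhibition rescues growth on 5-FOA so higher OD means more RAM inhibition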
# Yeast life ext = extends the lifespan of yeast | S. cerevisiae growth with nicotinamide, OD615; deaD strain in restrictive glucose medium | inhibition of the nicotinamide effect, % at 10 µM | 130,000 tested, 0.68% active | AID 775;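 active means inhibition above a set limit, placed 3 SD over the median of all compounds, cut at about 26% in these data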;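 further: 0% = nicotinamide-treated wells and 100% = cells grown without nicotinamide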
#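 Measured by: optical density (absorbance) at 615 nm; System: modified budding yeast, DeaD strain; Medium: restrictive CSMM-D dextrose medium; Timing: 4 h preincubation then 48 h treatment at 30 °C.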
# TNAP act hiacc = TNAP (human) activation, high acceptor; purified TNAP, CDP-star luminescence, 1 M DEA, 30 min; stronger effect = higher value; 0 = EDTA background, 1 = DMSO-only activity; activation factor at 20 µM; 200,000 tested, under 10 active; AID 1136;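 active means activation factor at least 2 at 20 µM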
#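 Control set: EDTA negative control, DMSO positive control / Assay system: human TNAP / Quantity: TNAP 1/800 final / Evaluation: TNAP activation factor scaled between EDTA and DMSO control wells / Measured by: luminescent substrate turnover signal / Compound dosing: one dose, 20 µM / Times: 30 min enzyme reaction at room temperature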
# TNAP inh hi DEA = inhibitors of human TNAP at high phosphate acceptor concentration; P05186; purified TNAP, CDP-star luminescence, 1 M DEA; inhibition, % at 20 µM; 200,000 tested, 0.03% active; AID 1135;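 active means over 50% inhibition of tissue-nonspecific alkaline phosphatase at 20 µM in the single-dose screen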;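 further: plate controls were DMSO wells for no effect and EDTA-quenched wells as full inhibition for full effect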
# The depositor's hits bear a star; nt = not tested or not shown.
SMILES,TNAP inh noacc,BB579 growth dn,RAM network inh,Yeast life ext,TNAP act hiacc,TNAP inh hi DEA
COc1ccc(-n2nnnc2SCC(=O)c2cccc(OC)c2)cc1,-9.4,-27.6,7.8,-7.9,1.1,-6.4
CSc1nc(C)cc(OCCNS(=O)(=O)c2cc(C)ccc2C)n1,-0.2,-22.9,1.3,-14.8,1,-1.3
COc1ccc(/C=C2\CN(Cc3ccccc3)C/C(=C\c3ccc(OC)cc3)C2=O)cc1,-7.2,-17.8,10.6*,0.2,1,-2.1
Cn1c(CC(=O)Nc2ccc(Cl)c(Cl)c2)nnc1SCC(=O)NCc1ccccc1,-8.6,nt,1.7,nt,1,1.2
Cc1cc(/C=C2/NC(=O)N(Cc3ccccc3F)C2=O)c(C)n1C(C)C,-8.3,-36.5,9.1*,-0.6,1,-1.6
CCC(=O)Nc1cc(C(=O)OCC(=O)c2ccc(Cl)cc2Cl)ccc1C,-7.2,-42.5,1.7,-12.1,1,-0.2
CCNC(=O)NC(=O)COC(=O)CCc1nc(=O)c2ccccc2n1C,10.7,nt,3.4,nt,1,-2.9
COc1ccc2c(=O)c3c(=O)n(Cc4ccco4)c(C(C)C)nc3oc2c1,-7.6,-21.5,1.9,nt,1,0.5
CCOC1=C/C(=C/c2c(N)n3nc(-c4ccccc4)sc3nc2=O)C=CC1=O,37.3,nt,1.6,nt,0.7,26.0
O=C(NC1CCCCC1)C(c1ccc(O)c(O)c1)N(C(=O)Cn1nnc2ccccc21)c1cccc(O)c1 (stereo unspecified),50.6*,nt,4.6,nt,1,-0.1
COC(=O)c1cc(-c2ccc(Cl)cc2)n[nH]1,87.0*,nt,0.4,nt,1.1,-6.2
N=C1C(c2nc(-c3ccc(Br)cc3)cs2)=C(O)CN1NC(=O)c1ccc([N+](=O)[O-])cc1,-7.2,nt,3.0,nt,1,-0.6
COCCn1c(=O)[nH]c(=O)c2c(C(F)(F)F)cc(-c3cccs3)nc21,-2.5,3.0,1.7,-7.5,1,3.2
CCn1c(=O)c(C(=O)Nc2nc3ccccc3[nH]2)c(O)c2ccccc21,-2.4,67.3*,0.0,7.0,1.1,-7.5
COc1ccc(C2C(=O)c3ccccc3C2=O)cc1,-3.1,-28.4,2.2,31.9*,1,-2.9
O=C(c1ccccc1)c1ccc(OCCO)cc1,-9.6,nt,0.1,nt,1.1,-6.8
CCOC(=O)Cn1nnnc1C(CC)N(Cc1cccs1)Cc1cc2ccc(OC)cc2[nH]c1=O (stereo unspecified),-5.3,-35.4,9.6*,0.3,1,-4.6
CN(C)c1ccc(-c2nn3c(C4CCCCC4)nnc3s2)cc1,-8.4,-25.7,8.6*,-16.3,1,-3.2
Oc1ccc(Cl)cc1Cc1cc(Cl)ccc1O,-10.5,83.7*,-1.2,-7.0,1,-4.1
Cn1nc(-c2ccc(Cl)cc2)nc2c(=O)n(C)c(=O)nc1-2,-5.1,99.8*,-0.5,-38.8,1,-1.2
CC1=Nc2ccccc2/C1=C\c1nc(-c2ccc(F)cc2)oc1O,16.2,-32.0,8.6*,-15.3,1,2.6
C=CCn1c(COc2ccc(Cl)cc2)nnc1SCC(=O)c1c(N)n(C)c(=O)n(C)c1=O,-4.1,nt,4.2,nt,1.1,-8.6
Cc1ccc(-c2cc(C(=O)N/N=C/c3ccco3)n[nH]2)s1,68.0*,-1.8,2.1,-4.0,0.9,13.0
O=C(c1cccc(C(=O)N(c2ccccn2)C2CCCCC2)c1)N(c1ccccn1)C1CCCCC1,-2.1,nt,1.2,nt,1,1.8
CCC(=O)NC(c1ccc(C)cc1)c1cc([N+](=O)[O-])c2cccnc2c1O (stereo unspecified),-14.5,85.4*,2.9,-3.8,0.8,23.0
SMILES,TNAP inh noacc,BB579 growth dn,RAM network inh,Yeast life ext,TNAP act hiacc,TNAP inh hi DEA
Cc1cc(C(F)(F)F)c(C#N)c(Sc2ccccc2)n1,-14.3,-10.4,10.0*,-17.5,1,-4.2
COc1ccc(-c2[nH]ncc2CN2CCCO2)c(F)c1,64.4*,nt,2.7,nt,1.1,-8.4
Oc1ccccc1-c1cc(-c2ccc3c(c2)OCCO3)n[nH]1,-14.1,-4.3,-0.8,-15.9,1,-3.4
Cc1nc2c(c(-c3ccccc3)c1C#N)C(=O)c1ccccc1-2,-3.2,-35.5,3.9,-17.2,1,1.0
CCOC(=O)CSc1nc2ccc(NC(=O)CSc3nnnn3Cc3ccccc3)cc2s1,-12.0,-39.6,9.5*,nt,1,-3.4
Cc1ccc(N/C=C/C(=O)c2sc(-c3ccccc3)nc2C)cc1,6.9,-32.2,9.0*,-3.4,0.9,5.4
O=C(COC(=O)c1cc(S(=O)(=O)N2CCOCC2)ccc1Cl)Nc1ccc2c(c1)OCO2,-8.3,-12.8,1.4,-14.3,1,-2.0
CC1CC(=O)c2c(cc3c(-c4c(O)cc(O)c5c(O)c6c(cc45)OC(C)CC6=O)c(O)cc(O)c3c2O)O1 (stereo unspecified),16.6,nt,9.4*,nt,0.9,14.4
O=C(O)/C=C/c1ccc(O)c(O)c1,54.7*,-0.7,0.7,2.1,1,-3.9
COc1ccccc1N1C(=O)CC1(C#N)c1ccc(OCc2ccccc2)cc1 (stereo unspecified),-9.4,-36.2,7.0,12.7,1,-3.6
CCCS(=O)(=O)c1nnnn1-c1cccc(OC)c1,-7.3,95.9*,-0.9,-19.4,1,-1.9
CCCNC(=O)Nc1ccc(NC(C)=O)cc1,-8.9,nt,2.6,nt,1,-1.3
CCOC(=O)C(=NCCCN(C)C)NNc1ccc(Br)cc1,12.7,92.4*,-1.6,-10.0,1,-1.3
CC(C)(C)c1nnc(NC(=O)Cc2ccc(Br)cc2)s1,-5.3,-7.5,3.1,4.4,1,-4.4
Cc1cc(C)nc(SCc2ccc(C(=O)N/N=C/C3CCCCC3)cc2)n1,-4.3,-30.6,0.2,-1.1,1,2.8
O=C1SC(SC(=Nc2ccccc2)Nc2ccccc2)C(=O)N1c1ccccc1 (stereo unspecified),-8.0,-8.7,1.6,33.7*,1,-1.5
O=C(COC(=O)c1cccc(S(=O)(=O)N2CCc3ccccc32)c1)Nc1ncc(Cl)cc1Cl,-11.2,-47.9,3.0,-0.4,1,-1.3
CCc1ccccc1NS(=O)(=O)c1ccc2[nH]cc(C(=O)NCC3CCCO3)c(=O)c2c1 (stereo unspecified),-3.5,-38.8,3.8,-12.2,1,2.5
CCCc1n[nH]c2c1C(=O)CC(C)(C)C2,63.9*,-8.8,1.1,-4.3,1,-3.7
COc1ccc(S(=O)(=O)N(C)c2ccc(C(N)=O)cc2)cc1,-10.3,-60.0,0.5,-3.3,1,-2.7
Cc1cccc(N2C(=O)CC(SC(=Nc3ccccc3)Nc3ccccc3)C2=O)c1 (stereo unspecified),-11.0,-1.6,1.0,-14.6,1,-1.5
O=C(Nc1ccc(Cn2cccn2)cc1)c1ccc(COc2ccc(Br)cc2)cc1,-8.8,-31.4,2.0,-3.8,1,-2.3
O=Cc1c(Sc2ccccc2)nc2ccccn2c1=O,2.0,64.8*,2.9,-18.5,1,-3.2
CCCOc1ccc(-c2nn(-c3ccccc3)cc2/C=C2\SC(N)=NC2=O)cc1,-10.6,-38.7,8.8*,6.0,0.9,8.3
